Experimental data gathered from unrelated publications.
Observed: metabolic stability
Species: human

| SMILES | system | setting | scaled CLint |
| --- | --- | --- | --- |
| Cc1coc([C@H]2C[C@H]3[C@@H](CF)SC(N)=N[C@@]3(c3ccc(F)cc3F)CO2)n1 | liver microsomes |  | 27.8 mL/min/kg |
| Nc1nc(-c2ccc(NC(=O)Nc3cc(Br)cc(Br)c3)cc2)c[nH]1 | liver microsomes | 5 µM, pH 7.4 | < 10.4 mL/min/kg |
| CC(F)(F)CN1Cc2cc(C(F)(F)F)ncc2C2=CN=C(NCc3c(F)ccc4c3CCO4)N3C=NC(C1=O)C23 (centres unmarked) | liver microsomes | 100 µM, 30 min | 9.9 mL/min/kg |
| Cc1ccc(F)c2cc(C(=O)N[C@@H]3CCC[C@H](c4ccncc4)C3)[nH]c12 | hepatocytes | 0.5 µM, 2 h | 32.3 mL/min/kg |
| Cc1cc([C@H]2C[C@H]3[C@@H](CF)SC(N)=N[C@@]3(c3ccc(F)cc3F)CO2)on1 | liver microsomes |  | < 8 mL/min/kg |
| COc1ccc2nc3cc(Cl)ccc3c(Nc3cc(CN4CCCC4)c(O)c(CN4CCCC4)c3)c2n1 | hepatocytes | 1 µM | 3.8 mL/min/kg |
| Cc1cccnc1C(=O)Nc1ccc(N2C(=O)c3cccc(Cl)c3C2=O)c(Cl)c1 | liver microsomes | 1 µM, pH 7.4 | 16.1 mL/min/kg |
| Cc1ccc(F)c2cc(C(=O)N[C@@H]3CCC[C@H](N4CCN(C)C(=O)C4)C3)[nH]c12 | hepatocytes | 0.5 µM, 2 h | 23.7 mL/min/kg |
| Nc1nc(-c2ccc(NC(=O)c3ccc(Cl)c(Cl)c3)cc2F)c[nH]1 | liver microsomes | 5 µM, 1 h, pH 7.4 | 10.9 mL/min/kg |
| NC1=N[C@@]2(c3ccc(F)cc3F)CO[C@@H](c3ncco3)C[C@H]2CS1 | liver microsomes |  | < 8.7 mL/min/kg |
| Nc1nc(-c2ccc(NC(=O)Nc3cccc(-c4c[nH]c(N)n4)c3F)cc2F)c[nH]1 | liver microsomes | 5 µM, pH 7.4 | < 20.8 mL/min/kg |
| CC(C)(C)n1cc2c(n1)C(O)CC1(CCN(C(=O)c3ccc4[nH]ncc4c3)CC1)O2 (centres unmarked) | liver microsomes |  | < 8.8 mL/min/kg |
| Cc1coc([C@H]2C[C@H]3CSC(N)=N[C@@]3(c3ccc(F)cc3F)CO2)n1 | liver microsomes |  | 69.6 mL/min/kg |
| O=C(c1ccc(F)cc1)C1CCN(CCn2c(=O)[nH]c3ccccc3c2=O)CC1 | liver microsomes |  | 44.8 mL/min/kg |
| CC(=O)Nc1cc(Nc2cc(NC3CC3)n3ncc(C#N)c3n2)ccc1N1CCC[C@H](O)C1 | hepatocytes | 1 µM, serum-free | 73 mL/min/kg |
| O=C1c2ccc(COc3cccc(F)c3)nc2CCN1c1ccc(F)cc1 | liver microsomes |  | 8.8 mL/min/kg |
| Cc1nc2ccc(C(=O)N3CCC4(CC3)Cc3cnn(C(C)C)c3C(O)C4)cc2[nH]1 (centres unmarked) | liver microsomes |  | < 8 mL/min/kg |
| O=C1c2ccc(OCc3cccc(F)c3)nc2CCN1c1ccc(F)cn1 | liver microsomes |  | 18 mL/min/kg |
| Cn1cc([C@H]2C[C@H]3[C@@H](CF)SC(N)=N[C@@]3(c3ccc(F)cc3F)CO2)cn1 | liver microsomes |  | < 8 mL/min/kg |
| Cc1ccc(F)c2cc(C(=O)N[C@@H]3CCC[C@H](N4CCOCC4)C3)[nH]c12 | hepatocytes | 0.5 µM, 2 h | 75 mL/min/kg |
